Published values collected from several papers.
Read-out: enzyme activity
RET: Proto-oncogene tyrosine-protein kinase receptor Ret (RET, Homo sapiens, UniProt P07949)

CCCOc1ccc(OC)c(F)c1C(=O)c1ccc(C(=O)N[C@@H]2CNC[C@H]2NC(=O)c2ccc3[nH]ncc3c2)cc1 — remaining activity (RET; inhibitor; 50 nM): 100%
CCN(CC)CCNC(=O)c1c(C)[nH]c(/C=C2\C(=O)Nc3ccc(F)cc32)c1C — remaining activity (RET; inhibitor; 0.1 µM): 22%
CCOc1ccc(NC(=O)Nc2cc(OC)c3nc(NC(=O)c4ccccc4)sc3c2)cc1 — remaining activity (RET; inhibitor; radiometric; 0.1 µM): 115%
Cc1[nH]c(/C=C2\C(=O)Nc3ccc(F)cc32)c(C)c1C(=O)N[C@H]1CCN(C(=O)N(C)C)C1 — remaining activity (RET; inhibitor; 1 µM): 11%
Cc1cnc(NC2CCOCC2)nc1-n1cnc(C(=O)NC(CN)c2cc(F)cc(Cl)c2)c1 (stereo not shown) — remaining activity (Proto-oncogene tyrosine-protein kinase receptor Ret (RET, Homo sapiens, UniProt P07949, V804L); inhibitor; radiometric; 1 µM): 93%
CCN(CC)c1ccc(C2=NNC(=O)CC2C)cc1[N+](=O)[O-] (stereo not shown) — remaining activity (RET; inhibitor; 10 µM): 102%
Cc1ccc(C(=O)Nc2ccc(CN3CCN(C)CC3)c(C(F)(F)F)c2)cc1C#Cc1cnc2cccnn12 — remaining activity (Proto-oncogene tyrosine-protein kinase receptor Ret (RET, Homo sapiens, UniProt P07949, M918T); 23.5 nM): 1.4%
COc1cc(NC(=O)Nc2ccc(Br)cc2)cc2sc(NC(=O)c3ccccc3)nc12 — remaining activity (RET; inhibitor; radiometric; 0.1 µM): 120%
CC(C)(O)[C@H]1CC[C@H](Nc2ccc3ncc(-c4cccc(C(F)(F)F)c4)n3n2)CC1 — remaining activity (RET; inhibitor; 1 µM): 86.9%
COCC(=O)Nc1cc(C(=O)NCCc2cnn(C)c2)cc2ncn(CCc3ccccc3)c12 — remaining activity (RET; inhibitor; radiometric; 0.1 µM): 118%
CC(C)(C)c1nc(-c2cccc(NS(=O)(=O)c3c(F)cccc3F)c2F)c(-c2ccnc(N)n2)s1 — remaining activity (RET; inhibitor; radiometric; 1 µM): 81%
CC(=O)Nc1cccc2c1CCN(C(=O)CCNC(=O)c1ccsc1)C2 — remaining activity (RET; inhibitor; radiometric; 0.1 µM): 104%
O=C(Nc1cnn(-c2csc(C(=O)NC3COC3)c2)c1)Nc1ccccc1Cl — remaining activity (RET; inhibitor; 5 µM): 97.8%
